Reference: article PMC7274092 (Nature biomedical engineering, 2020)

Columns and labels:
[1] = Diffusion-ordered NMR spectroscopy; assay type: physicochemical; conditions: approximated from DOSY diffusion rate by the Stokes-Einstein relationship
liver and kidney = experiment: Biocompatibility of CB[7]-PEG in healthy rats; assay type: in vivo, Sprague Dawley rats; conditions: s.c. 0.2 mg/kg once daily for six weeks, n=4
How it was run: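 Healthy 10-week-old Sprague Dawley rats (n=4) received CB[7]-PEG at 0.2 mg/kg s.c. in PBS (pH 7.4) once daily for six weeks. […] Blood chemistry was run on an automated analyzer from samples taken on days 14, 28 and 42. At endpoint, liver and kidney were collected for single-blinded histopathology.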

[2] = insulin hexamer, for comparison; cited from earlier work

Row | Molecule | hydrodynamic radius (Rh) [1] [nm] | further results
1 | CC[C@H](C)[C@H](NC(=O)[C@@H]1CCCN1C(=O)CNC(=O)[C@H](Cc1ccccc1)NC(=O)[C@H](CC(N)=O)NC(=O)[C@H](CC(N)=O)NC(=O)[C@H](CO)NC(=O)[C@H](CO)NC(=O)[C@H](Cc1c[nH]cn1)NC(=O)[C@@H](NC(=O)[C@H](CC(C)C)NC(=O)[C@H](Cc1ccccc1)NC(=O)[C@H](CC(N)=O)NC(=O)[C@H](C)NC(=O)[C@H](CC(C)C)NC(=O)[C@H](CCCNC(=N)N)NC(=O)[C@H](CCC(N)=O)NC(=O)[C@@H](NC(=O)[C@H](C)NC(=O)[C@@H]1CSSC[C@H](NC(=O)[C@@H](N)CCCCN)C(=O)N[C@@H](CC(N)=O)C(=O)N[C@@H]([C@@H](C)O)C(=O)N[C@@H](C)C(=O)N[C@@H]([C@@H](C)O)C(=O)N1)[C@@H](C)O)C(C)C)C(=O)N[C@@H](CC(C)C)C(=O)N1CCC[C@H]1C(=O)N1CCC[C@H]1C(=O)N[C@H](C(=O)N[C@@H](CC(N)=O)C(=O)N[C@H](C(=O)NCC(=O)N[C@@H](CO)C(=O)N[C@@H](CC(N)=O)C(=O)N[C@H](C(=O)N[C@@H](Cc1ccc(O)cc1)C(N)=O)[C@@H](C)O)C(C)C)[C@@H](C)O [pramlintide] | 1.2 | 
2 | cucurbit[7]uril-conjugated polyethylene glycol [CB[7]-PEG] |  | blood chemistry and liver/kidney histopathology vs untreated controls (liver and kidney): No differences
3 | insulin aspart | ~2.2 | 
4 | insulin hexamer: hexameric association state of insulin |  | hydrodynamic radius [2]: approximately 2.8 nm
